Assay results reported in ChEMBL document CHEMBL1240455, “Synthesis of 5-[alkoxy-(4-nitro-phenyl)-methyl]-uridines and study of their cytotoxic activity” (Eur J Med Chem, 2010).
≈ marks a conversion by molar mass, not a printed value.

Tests used:
CCRF-CEM [1] = test: Cell cycle arrest in human CEM cells assessed as accumulation at G2/M phase using propidium iodide staining at IC50 concentration after 24 hrs by flow cytometry; type: functional
Staphylococcus aureus [2] = test: Antimicrobial activity against methicillin-resistant Staphylococcus aureus after 24 hrs; type: functional
Enterococcus faecalis = test: Antimicrobial activity against Enterococcus faecalis CCM 4224 after 24 hrs; type: functional; details: CCM 4224, 24 h
CCRF-CEM [3] = test: Inhibition of RNA synthesis in human CEM cells assessed as BrU incorporation using propidium iodide staining at 5 times IC50 concentration after 24 hrs by flow cytometry; type: functional; parameters: scale not given: the % may be the effect or the level left
Outline: (§1)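 RNA synthesis measured by flow cytometry of incorporated 5-bromouridine, detected with a cross-reacting anti-BrdU antibody. CEM cells exposed at 1× and 5× IC50 for 3, 6, 9 and 24 h and pulsed for 30 min at 37 °C before harvest. Fixed 15 min in 1% paraformaldehyde/0.05% NP-40 in PBS and stored at 4 °C at least overnight. Stained with primary and FITC secondary antibodies, 30 min each at room temperature.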

CCRF-CEM [4] = test: Cytotoxicity against human CEM cells after 72 hrs by MTT assay; type: functional, cell-based
Outline: (§2)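 Cells seeded at 2500–30,000 per well by cell type and pre-incubated 24 h at 37 °C, 5% CO2. Compounds dissolved in 10% DMSO, added as four-fold dilutions at time zero, tested in quadruplicate. Exposure 72 h at 37 °C, 5% CO2, 100% humidity. MTT then added for 1–4 h, formazan dissolved overnight at 37 °C, OD read at 540 nm. IC50 taken from dose-response curves relative to control wells.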

A549 = test: Cytotoxicity against human A549 cells after 72 hrs by MTT assay; type: functional, cell-based; outline: as §2
Staphylococcus aureus [5] = test: Antimicrobial activity against Staphylococcus aureus CCM 3953 after 24 hrs; type: functional; details: CCM 3953, 24 h
[6] = tested on: Staphylococcus haemolyticus; test: Antimicrobial activity against Staphylococcus haemolyticus after 24 hrs; type: functional
Outline: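 MIC taken as the lowest concentration preventing bacterial growth after 24 h incubation at 37 °C. Strains came from the Czech Collection of Microorganisms or from clinical isolates of hospital patients.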

K562 [7] = test: Cytotoxicity against human K562 cells after 72 hrs by MTT assay; type: functional, cell-based; outline: as §2
CCRF-CEM [8] = test: Induction of apoptosis in human CEM cells using propidium iodide staining at IC50 concentration after 24 hrs by flow cytometry; type: functional
[9] = Cytotoxicity against human CEM-DNR-B cells after 72 hrs by MTT assay; type: functional, cell-based; outline: as §2
K562 [10] = test: Cytotoxicity against human paclitaxel-resistant K562 cells after 72 hrs by MTT assay; type: functional, cell-based; outline: as §2
CCRF-CEM [11] = test: Inhibition of RNA synthesis in human CEM cells assessed as BrU incorporation using propidium iodide staining at IC50 concentration after 24 hrs by flow cytometry; type: functional; parameters: scale not given: the % may be the effect or the level left; outline: as §1
CCRF-CEM [12] = test: Induction of mitotic arrest in human CEM cells assessed as pH3Ser10 positive cells at 5 times IC50 concentration after 24 hrs by flow cytometry; type: functional
CCRF-CEM [13] = test: Cell cycle arrest in human CEM cells assessed as accumulation at S phase using propidium iodide staining at IC50 concentration after 24 hrs by flow cytometry; type: functional
CCRF-CEM [14] = test: Cell cycle arrest in human CEM cells assessed as accumulation at G0/G1 phase using propidium iodide staining at IC50 concentration after 24 hrs by flow cytometry; type: functional
CCRF-CEM [15] = test: Induction of apoptosis in human CEM cells using propidium iodide staining at 5 times IC50 concentration after 24 hrs by flow cytometry; type: functional
CCRF-CEM [16] = test: Induction of mitotic arrest in human CEM cells assessed as pH3Ser10 positive cells at IC50 concentration after 24 hrs by flow cytometry; type: functional
CCRF-CEM [17] = test: Inhibition of DNA synthesis in human CEM cells assessed as BrDU incorporation using propidium iodide staining at 5 times IC50 concentration after 24 hrs by flow cytometry; type: functional; parameters: scale not given: the % may be the effect or the level left
Outline: (§3)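 CEM cells exposed at 1× and 5× IC50 for 3, 6, 9 and 24 h, then pulsed with BrdU for 30 min at 37 °C. Cells fixed overnight in ice-cold 70% ethanol and DNA denatured in 2 M HCl for 30 min. Neutralised with 0.1 M sodium borate, then stained with anti-BrdU antibody, FITC secondary, and propidium iodide/RNase. Read by flow cytometry at 488 nm.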

CCRF-CEM [18] = test: Inhibition of DNA synthesis in human CEM cells assessed as BrDU incorporation using propidium iodide staining at IC50 concentration after 24 hrs by flow cytometry; type: functional; parameters: scale not given: the % may be the effect or the level left; outline: as §3
CCRF-CEM [19] = test: Cell cycle arrest in human CEM cells assessed as accumulation at G0/G1 phase using propidium iodide staining at 5 times IC50 concentration after 24 hrs by flow cytometry; type: functional
Outline: (§4)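 CEM T-lymphoblastic leukemia cells were exposed to compound at 1× and 5× IC50 over a 24 h interval. DNA content was measured by flow cytometry with a 488 nm laser.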

CCRF-CEM [20] = test: Cell cycle arrest in human CEM cells assessed as accumulation at G2/M phase using propidium iodide staining at 5 times IC50 concentration after 24 hrs by flow cytometry; type: functional; outline: as §4
CCRF-CEM [21] = test: Cell cycle arrest in human CEM cells assessed as accumulation at S phase using propidium iodide staining at 5 times IC50 concentration after 24 hrs by flow cytometry; type: functional; outline: as §4

SMILES | Activity (CCRF-CEM [1]) [%] | Activity (CCRF-CEM [3]) [%] | IC50 (CCRF-CEM [4]; Homo sapiens, CCRF-CEM, 72 h) [µM] | IC50 (A549; Homo sapiens, A549, 72 h) [µM] | IC50 (K562 [7]; Homo sapiens, K562, 72 h) [µM] | Activity (CCRF-CEM [8]) [%] | IC50 ([9]; Homo sapiens, 72 h) [µM] | IC50 (K562 [10]; Homo sapiens, K562, 72 h) [µM] | Activity (CCRF-CEM [11]) [%] | Activity (CCRF-CEM [12]) [%] | Activity (CCRF-CEM [13]) [%] | Activity (CCRF-CEM [14]) [%] | Activity (CCRF-CEM [15]) [%] | Activity (CCRF-CEM [16]) [%] | Activity (CCRF-CEM [17]) [%] | Activity (CCRF-CEM [18]) [%] | IC50 (CCRF-CEM [4]; ccrf-cem) [µM] | IC50 (A549; a549) [µM] | IC50 (K562 [7]; k562) [µM] | IC50 [9] [µM] | further results
CCCCCCCCOC(c1ccc([N+](=O)[O-])cc1)c1cn([C@@H]2O[C@H](CO)[C@@H](O)[C@H]2O)c(=O)[nH]c1=O (single isomer, unassigned; (+)) | 9.83 | 1.44 | 11.4 | 38.7 | 15.1 | 7 | 34.6 | 33.1 | 58.1 | 0.03 | 47.81 | 42.36 | 76 | 2.05 | 6.01 | 46.03 |  |  |  |  | MIC (Staphylococcus aureus [2]): 100 µM (≈ 50.8 µg/mL); MIC (Enterococcus faecalis): 200 µM (≈ 102 µg/mL); MIC (Staphylococcus aureus [5]): 100 µM (≈ 50.8 µg/mL); MIC [6]: 200 µM (≈ 102 µg/mL)
CCCCCCOC(c1ccc([N+](=O)[O-])cc1)c1cn([C@@H]2O[C@H](CO)[C@@H](O)[C@H]2O)c(=O)[nH]c1=O (single isomer, unassigned; (-)) |  |  |  |  |  |  |  |  |  |  |  |  |  |  |  |  | 45.5 | 156 | 64.5 | 146 | IC50 (K562 [10]; k562): 137 µM
CCCCCCCCCOC(c1ccc([N+](=O)[O-])cc1)c1cn([C@@H]2O[C@H](CO)[C@@H](O)[C@H]2O)c(=O)[nH]c1=O (single isomer, unassigned; (-)) | 8.83 | 1.9 |  |  |  |  |  |  | 57.26 | 0.04 | 47.79 | 43.38 |  | 1.74 | 0.95 | 47.38 | 10 | 29.1 | 13 | 33.8 | IC50 (K562 [10]; k562): 23.9 µM
CCCCCCCOC(c1ccc([N+](=O)[O-])cc1)c1cn([C@@H]2O[C@H](CO)[C@@H](O)[C@H]2O)c(=O)[nH]c1=O (stereo in doubt; (+)7g) |  |  |  | 39.8 | 33.6 |  | 104 | 42.8 |  |  |  |  |  |  |  |  | 12.8 |  |  |  | 
CCCCCCOC(c1ccc([N+](=O)[O-])cc1)c1cn([C@@H]2O[C@H](CO)[C@@H](O)[C@H]2O)c(=O)[nH]c1=O (stereo in doubt; (+)-7f) |  |  | 39.8 | 121 | 58.4 |  | 131 | 141 |  |  |  |  |  |  |  |  |  |  |  |  | 
CCCCCCCCCOC(c1ccc([N+](=O)[O-])cc1)c1cn([C@@H]2O[C@H](CO)[C@@H](O)[C@H]2O)c(=O)[nH]c1=O (stereo in doubt; (+)-7i) | 11.25 | 0.8 | 7.9 | 23.1 | 10.9 | 4 | 32.3 | 14.6 | 60.22 | 0.25 | 47.81 | 40.95 | 83 | 1.66 | 2.95 | 52.17 |  |  |  |  | MIC (Staphylococcus aureus [2]): 50 µM (≈ 26.1 µg/mL); MIC (Enterococcus faecalis): 50 µM (≈ 26.1 µg/mL); MIC (Staphylococcus aureus [5]): 50 µM (≈ 26.1 µg/mL); MIC [6]: 100 µM (≈ 52.2 µg/mL)
CCCCCCCOC(c1ccc([N+](=O)[O-])cc1)c1cn([C@@H]2O[C@H](CO)[C@@H](O)[C@H]2O)c(=O)[nH]c1=O (stereo in doubt; (-)-8g) |  |  |  |  |  |  |  |  |  |  |  |  |  |  |  |  | 29 | 69.9 | 36.7 | 95.6 | IC50 (K562 [10]; k562): 52.3 µM
CCCCCCCCOC(c1ccc([N+](=O)[O-])cc1)c1cn([C@@H]2O[C@H](CO)[C@@H](O)[C@H]2O)c(=O)[nH]c1=O (stereo in doubt; (-)-8h) | 11.33 | 1.61 |  |  |  | 5 |  |  | 56.18 | 0.01 | 48.56 | 40.02 | 71 | 1.68 | 6.67 | 48.73 | 16.9 | 39.7 | 24.7 | 36.6 | IC50 (K562 [10]; k562): 34.4 µM
Nc1nc(F)nc2c1ncn2[C@@H]1O[C@H](CO)[C@@H](O)[C@@H]1O [FLUDARABINE] | 19.5 | 8.92 | 19.5 | 47.4 | 267 | 62.1 | 1.01 | 0.26 | 7.62 | 0.01 | 40.84 | 39.66 | 74.84 | 0.28 | 10.37 | 14.12 |  |  |  |  | Activity (CCRF-CEM [19]): 42.11%; Activity (CCRF-CEM [20]): 4.95%; Activity (CCRF-CEM [21]): 52.94%
Nc1nc2[nH]cnc2c(=S)[nH]1 [THIOGUANINE] | 7.19 | 48.93 | 2.98 | 2.82 | 1.54 | 11.27 | 9.47 | 3.9 | 45.84 | 0.43 | 49.39 | 43.42 | 18.69 | 1.21 | 19.82 | 35.32 |  |  |  |  | Activity (CCRF-CEM [19]): 43.58%; Activity (CCRF-CEM [20]): 9.95%; Activity (CCRF-CEM [21]): 46.47%
